Source: publication PMC4830347 (Journal of the American Chemical Society, 2016)

What was measured:
HeLa cells = assay: MTT cell viability assay, HeLa cells; type: cell-based
In short: (§1)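 HeLa or Saos-2 cells seeded at 1 × 10^4 cells/well and incubated 48 h with test compound in culture medium (200, 300, 400 μM) before MTT read-out; IC50 after 48 h. Inhibitor experiments used test compound at 500 μM for 48 h with or without l-Phe (3 mM) or levamisole (1 mM). Separately, exogenous ALP (5 U/mL) was added together with test compound.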

Saos-2 cells = assay: MTT cell viability assay, Saos-2 cells; type: cell-based; conditions: Saos-2, six precursors 500 μM, 48 h
In short: as §1

Compound	rescue of precursor-treated cells by TNAP inhibitor (HeLa cells; HeLa, six precursors 500 μM, inhibitor 1 mM, 48 h)	rescue of precursor-treated cells by TNAP inhibitor (Saos-2 cells; inhibitor 1 mM)	cell compatibility (HeLa cells; 3 mM, cell culture)	rescue of precursor-treated cells by PLAP inhibitor (Saos-2 cells; L-Phe 3 mM)
c1ccc(C2CN3CCSC3=N2)cc1 (single isomer, unassigned; (-)) [(−)-tetramisole]	hardly rescues HeLa cells	significantly increases the cell viability		
N[C@@H](Cc1ccccc1)C(=O)O [L-Phe, L-phenylalanine]			cell compatible	hardly rescue the Saos-2 cells at all
